In ChEMBL document CHEMBL1154721, “Synthesis, antitumor activity and molecular docking study of novel sulfonamide-Schiff's bases, thiazolidinones, benzothiazinones and their C-nucleoside derivatives” (Eur J Med Chem, 2010):
Values after ≈ are worked out from the molar mass of the structure shown.

How the values were obtained:
[1] = Inhibition of PTK
MCF7 = assay: Cytotoxicity against human MCF7 cells after 48 hrs by SRB assay; assay type: functional, cell-based
How it was run: (§1)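 Cells were seeded and left 24 h to attach before dosing, then exposed to test compound at […], in triplicate wells per dose. Incubation was 48 h at 37 °C under 5% CO2. Cells were then fixed, washed and stained with sulforhodamine B, excess dye was removed with acetic acid, bound dye was recovered in Tris-EDTA buffer, and colour intensity was read on an ELISA reader.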

HeLa = assay: Cytotoxicity against human HeLa cells after 48 hrs by SRB assay; assay type: functional, cell-based; how it was run: as §1

Compound `COc1ccc(C2Sc3ccccc3C(=O)N2c2ccc(S(=O)(=O)Nc3ccccn3)cc2)c(O)c1` (stereo unspecified) has a Ki [1] of 4.72 µM.

For `COc1ccc(C2SCC(=O)N2c2ccc(S(=O)(=O)Nc3ccccn3)cc2)cc1OC` (stereo unspecified), the Ki [1] was 1.05 µM.

Compound `COc1ccc(C2SCC(=O)N2c2ccc(S(=O)(=O)Nc3ccccn3)cc2)c(O)c1` (stereo unspecified) has a Ki [1] of 15.4 µM.

`COc1cc(C2SCC(=O)N2c2ccc(S(=O)(=O)Nc3ccccn3)cc2)cc(OC)c1OC` (stereo unspecified) gave a Ki [1] of 5.32 µM.

`O=S(=O)(Nc1ccccn1)c1ccc(/N=C/[C@H](O)[C@H](O)[C@@H](O)[C@@H](O)CO)cc1` gave a Ki [1] of 0.331 µM.

For `COc1cc(C2Sc3ccccc3C(=O)N2c2ccc(S(=O)(=O)Nc3ccccn3)cc2)cc(OC)c1OC` (stereo unspecified), the Ki [1] was 48.7 µM.

`O=C1c2ccccc2SC(c2c[nH]c3ccccc23)N1c1ccc(S(=O)(=O)Nc2ccccn2)cc1` (stereo unspecified) gave a Ki [1] of 0.553 µM.

With `COc1ccc(/C=N/c2ccc(S(=O)(=O)Nc3ccccn3)cc2)cc1OC` the Ki [1] was 0.258 µM.

Work on `COc1ccc(C2Sc3ccccc3C(=O)N2c2ccc(S(=O)(=O)Nc3ccccn3)cc2)cc1OC` (stereo unspecified) yielded a Ki [1] of 2.51 µM.

`COc1ccc(/C=N/c2ccc(S(=O)(=O)Nc3ccccn3)cc2)c(O)c1` showed a Ki [1] of 0.258 µM.

`COc1cc(/C=N/c2ccc(S(=O)(=O)Nc3ccccn3)cc2)cc(OC)c1OC` showed a Ki [1] of 0.526 µM.

`Nc1ccc(S(=O)(=O)Nc2ccccn2)cc1` [SULFAPYRIDINE] showed a Ki [1] of 3.59 µM.

Work on `COc1ccc(C2SCC(=O)N2c2ccc(S(=O)(=O)Nc3ccccn3)cc2)cc1` (stereo unspecified) yielded a Ki [1] of 0.705 µM.

In the case of `O=C1CSC([C@H](O)[C@H](O)[C@@H](O)[C@@H](O)CO)N1c1ccc(S(=O)(=O)Nc2ccccn2)cc1` (stereo partly specified), the Ki [1] is reported as 2.35 µM.

With `O=c1[nH]cc(F)c(=O)[nH]1` [FLUOROURACIL] the IC50 (MCF7) was 0.67 mg/L (≈ 5.15 µM) and the IC50 (HeLa) was 1.01 mg/L (≈ 7.76 µM).
